RGS4 pot = potentiators or activators of RGS4; HEK293 M3R/inducible RGS4, carbachol calcium flux Fluo4; active compounds read low; B-score at 10 µM; 310,000 tested, 0.92% active;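 active = B-score of the integrated calcium signal more than 4 SD below the library mean, with starting fluorescence not abnormally high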;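 also: negative B-score means reduced calcium response which marks RGS4 activation or potentiation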
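Assay system: HEK293 FlpIn-TREx cells, stable M3R, doxycycline-inducible RGS4 / Probe or stimulus: carbachol, ECmax concentration / Times: overnight RGS4 induction, 30 min dye load 37 °C, 20 min compound RT / Signal: kinetic calcium fluorescence imaging with Fluo4-AM dye, 2 µM / Measure: Agonist-evoked peak-minus-minimum fluorescence over baseline, integrated ratio, B score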
MrgX1 allo act = allosterically activates human MrgX1 receptor signaling. MrgX1-HEK293, Fluo-4 calcium flux, FDSS; active compounds read high. B-score at 10 µM. Q96LB2. 310,000 tested, 0.63% active;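 active = plate-corrected calcium response at least 3 library SD above typical, normal starting fluorescence, not activating the receptor alone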;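 also: compound read alongside a low EC10 to EC30 dose of BAM8-22 agonist; peak minus trough fluorescence over baseline measured at the second addition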
Target sequence (Q96LB2 whole entry, looked up): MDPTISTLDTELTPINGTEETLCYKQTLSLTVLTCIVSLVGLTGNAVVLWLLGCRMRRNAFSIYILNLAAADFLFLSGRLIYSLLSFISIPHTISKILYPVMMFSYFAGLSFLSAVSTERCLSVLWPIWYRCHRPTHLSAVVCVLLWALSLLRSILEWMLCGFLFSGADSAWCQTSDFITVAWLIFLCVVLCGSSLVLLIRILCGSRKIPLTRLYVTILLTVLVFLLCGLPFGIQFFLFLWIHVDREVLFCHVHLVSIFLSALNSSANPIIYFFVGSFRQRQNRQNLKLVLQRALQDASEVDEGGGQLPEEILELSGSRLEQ
MrgX1 agonist = agonists of human MrgX1 receptor. 310,000 tested, 0.44% active. Q96LB2. MrgX1-HEK293 cells, Fluo-4 calcium fluorescence, agonist mode; active compounds read high. AID 588627. B-score at 10 µM;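 active = calcium response B-score plate-corrected fluorescence ratio at least 3 library SD, with starting fluorescence B-score inside 5 SD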
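Test system: HEK293 cells stably expressing human MrgX1 receptor; amount: 15,000 cells per well; doses: compound delivered in addition one of three; times: overnight plating before 1 h dye loading; detection: Fluo-4 NW calcium-flux fluorescence, kinetic read; read-out basis: B-scored fluorescence response ratio; controls: positive and negative controls per plate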
MrgX1 antagonist = antagonists of human MrgX1 receptor. MRGX1-HEK293 calcium flux, Fluo-4, BAM8-22 antagonism; active compounds read low. B-score at 10 µM. 310,000 tested, 1.3% active. AID 588676. Q96LB2;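 active = calcium-response B-score plate-corrected more than 3 library SD below zero, starting fluorescence within 5 deviations, no agonist response on first addition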;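 also: peak minus trough fluorescence over baseline after final BAM8-22 challenge near maximal dose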
RGS4 inh = human RGS4 inhibition. 310,000 tested, 0.45% active. P49798. B-score at 10 µM. HEK293 M3R/RGS4 inducible, Fluo-4 calcium flux; active compounds read high; triggered by carbachol at its EC20;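 active = B-score, a plate-corrected calcium signal, over three deviations above library mean, with baseline fluorescence within five deviations of library mean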;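 also: RGS4 expression induced by doxycycline in cells with stable M3 receptor; B-score is computed from the integrated fluorescence ratio over baseline after carbachol; higher B-score means a larger calcium signal and so more RGS4 inhibition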
Target sequence (P49798 whole entry, looked up): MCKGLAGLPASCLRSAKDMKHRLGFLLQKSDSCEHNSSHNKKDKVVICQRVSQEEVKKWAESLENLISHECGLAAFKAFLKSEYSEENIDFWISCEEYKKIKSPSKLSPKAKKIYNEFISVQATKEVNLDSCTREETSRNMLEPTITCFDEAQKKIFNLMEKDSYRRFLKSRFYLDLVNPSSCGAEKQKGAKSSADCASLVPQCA
Of the large screens only hits and unclear results are named; the others gave an inactive call. Compounds with a hit are over-represented: about 3.5% of the library has one in this group of screens.

CCCn1c(-c2ccc(F)cc2)n[nH]c1=S	none
O=C(Cc1cccs1)Nc1nnc(SCC(=O)N2CCCCC2)s1	none
CCCCNc1c(-c2cccc(-c3ccc(OC)cc3)c2)nc2ccc(C)cn12	RGS4 pot -7.8
CCOC(=O)c1cc2c(=O)n3ccccc3nc2n(Cc2ccco2)c1=NC(=O)c1cccc(OC)c1	RGS4 pot -7.43, MrgX1 antagonist -5.8
CC(C)Cn1c(=O)c(C(=O)Nc2cnccn2)c(O)c2ccccc21	none
CC(/C=C1\SC(=S)N(NC(=O)c2ccc(C)cc2)C1=O)=C\c1ccccc1	none
O=C(NCc1ccco1)c1cc2c(s1)CCCCC2	RGS4 pot -7.1
CC(=O)Nc1ccc(C(=O)OCCc2ccccc2)cc1	none
Cc1cc(OC(=O)c2cc(C(F)(F)F)cc(C(F)(F)F)c2)c([N+](=O)[O-])c(=O)[nH]1	none
COc1ccc(C(=O)CN2C(=O)NC3(CCCc4ccccc43)C2=O)cc1 (stereo not given)	RGS4 pot -7.5
COc1cccc(NC(=O)Cc2nnc(SCC(=O)NC3CCCCC3)n2C)c1	none
COC(=O)c1cccc(Cn2nc(C)c([N+](=O)[O-])c2C)c1	MrgX1 antagonist -6.6
CC1(c2ccc(OC(F)F)cc2)NC(=O)N(CC(=O)Nc2ccc(F)cc2)C1=O (stereo not given)	none
COc1cccc(-c2nn(C)c3sc(C(=O)N4CCN(c5ccccn5)CC4)cc23)c1	RGS4 pot -11
CCOc1ccc(N2CC(C(=O)NNC(=O)c3ccc(Br)cc3)CC2=O)cc1 (stereo not given)	none
O=C(COC(=O)c1cc([N+](=O)[O-])ccc1N1CCOCC1)Nc1cccc(F)c1	none
Cc1nnc(N/N=C/c2ccc(Br)cc2)n1N	MrgX1 allo act 18
CN1CCC(N(C)CC(=O)Nc2ccc3c(c2)OC(F)(F)O3)CC1	RGS4 pot -7.4
CC1CN=C(N(C(=S)Nc2ccccc2)c2cccc(C(F)(F)F)c2)S1 (stereo not given)	none
CCOC(=O)C1=C(C)N(CC(C)C)C(=O)/C1=C\c1ccc(OCC(=O)Nc2ccccc2)cc1	RGS4 pot -7.1
Cc1cccc(OCc2n(CC(=O)OC3CC(C)CCC3C(C)C)c3ccccc3[n+]2C)c1 (stereo not given)	RGS4 pot -12.3, MrgX1 antagonist -9.64
CCCOCc1ccc(O)c2ncccc12	none
CCOc1cc(-c2ccc(N)c(OCC)c2)ccc1N	none
CCOC(=O)SC1=N/C(=C\c2ccc(N(C)C)cc2)C(=O)S1	MrgX1 allo act 7.8
COc1cccc(CN(C)C(=O)c2cc(-c3cccs3)nc3ccccc23)c1	RGS4 pot -9.1
COc1ccccc1NC(=O)Cn1nc(-c2ccc(Cl)cc2)c2ccccc2c1=O	MrgX1 agonist 34
CC1Cc2ccccc2N1C(=O)CSc1nc2c(c(=O)n(C)c(=O)n2C)n1Cc1ccccc1 (stereo not given)	RGS4 pot -7.2
O=C(Nc1nnc(CC2=CCCCC2)s1)Nc1ccccc1F	none
COc1ccccc1/C=C(\C#N)C(=O)c1cccn1C	MrgX1 agonist 32
C1=C(c2ccccc2)Nc2ncnn2C1c1ccccc1 (stereo not given)	MrgX1 allo act 8.2
O=C(c1cnn2c(C(F)(F)F)cc(-c3ccccc3)nc12)N1CCCCC1c1cccnc1 (stereo not given)	none
CCN(CC)CCOC(=O)C1c2ccccc2Oc2ccccc21	RGS4 pot -11
CC(C)(C)C1CCc2c(C(=O)NNC(=O)/C=C/C(=O)O)csc2C1 (stereo not given)	MrgX1 antagonist -6.4
Nc1nc(CN2CCCCCC2)nc(Nc2ccccc2)n1	none
C[n+]1ccccc1/C=C/c1cc(Br)ccc1O	RGS4 pot -8.5
O=C(/C=C/c1ccc(F)cc1)NC(=S)NNC(=O)[C@H]1C[C@@H]1c1ccccc1	MrgX1 agonist 42.8
N/C(=N\OC(=O)C1CCCCC1)c1ccncc1	MrgX1 antagonist -4.5
CC(C)(C)n1nnnc1C(c1ccccc1F)N(Cc1ccco1)CC1CCCO1 (stereo not given)	none
Nc1ccccc1C#CC(=O)c1ccccc1	none
COc1ccc(CO[C@@H]2O[C@H](CO)[C@@H](O)[C@H](O)[C@H]2NC(C)=O)cc1OC	none
CN(C)c1ccc(/C=C2\C(=N)N3N=C(CC(=O)N4CCCCC4)SC3=NC2=O)cc1	MrgX1 agonist 55
COc1cccc(-c2nn(C)c3sc(C(=O)N4CCOCC4)cc23)c1	none
CN(C)c1ccc(N=C/C=C2\N(C)c3ccccc3C2(C)C)cc1	MrgX1 allo act 7.2
CCOc1ccc(N2CC(=O)Nc3ccccc3NCC2=O)cc1	MrgX1 antagonist -5.9
Cc1ccc(-c2noc(-c3cc(C(C)(C)C)nn3Cc3ccccc3)n2)cc1	MrgX1 antagonist -6.8
CCN1CCN(Cc2c(O)ccc3c2O/C(=C\c2ccccc2)C3=O)CC1	RGS4 pot -8.3
C(=N\Nc1nc(-c2ccccc2)cs1)/c1ccco1	MrgX1 antagonist -6.7
CC(=O)c1ccc(NC(=S)N(CCCN(C)C)Cc2ccccc2)cc1	none
OCC[C@@H]1C[C@H](O)[C@@H](O)[C@]2(CCCc3ccccc3O2)O1	none
COc1ccc(C)cc1NC(=S)NC12CN3CN(CN(C3)C1)C2	none
CCCCCOc1ccc(CSC(=N)N)cc1[N+](=O)[O-]	RGS4 pot -7.8, MrgX1 agonist 49
CC(NC(=O)Nc1ccccc1F)C(C)(C)C (stereo not given)	none
CCn1cc(S(=O)(=O)Nc2cc(C)ccc2F)cn1	none
c1cncc(-c2nc(NCCCn3ccnc3)c3ccccc3n2)c1	RGS4 pot -7
COc1cccc(OC)c1OCCN1CCN(C(c2ccccc2)c2ccccc2)CC1	none
Cc1ccc2nc(-c3ccccc3)cc(C(=O)N3CCN(c4ccccc4O)CC3)c2c1	RGS4 pot -8.6
Cc1nc(-c2ccc(S(=O)(=O)NCc3ccccn3)s2)cs1	none
CC1=N/C(=C\c2ccc([N+](=O)[O-])cc2)C(=O)N1c1ccc(F)cc1F	MrgX1 allo act 16.9
CCOC(=O)c1c(C)[nH]c(C(=O)N2CCCC(C(=O)c3ccccc3OC)C2)c1C (stereo not given)	MrgX1 allo act 27.2
CC(C)(C)C(=O)/C(=C/c1ccc(Cl)cc1)n1cncn1	none
CCCCN(C(=O)c1cc(S(=O)(=O)N2CCCCCC2)ccc1OC)c1c(N)n(CCC)c(=O)[nH]c1=O	none
Cc1[nH]c2ccccc2c1/C=N/NC(N)=S	none
OC(COc1ccc(C2C=CCC2)cc1)CN1CCCCC1 (stereo not given)	RGS4 pot -7
NC(N)=Nc1nc2ccc(Cl)cc2c(=O)[nH]1	none

Assay outcomes as filed in PubChem BioAssay.
